# Assay results gathered from unrelated publications.
# Matrix: plasma
SMILES,test system,setting,quantity,result
COc1cc(-c2cc(C(C)=O)n3ccccc23)c(OC)cc1Cn1ccnc1,male Sprague-Dawley rat,"intravenous, 5 mg/kg",MRT(0-t),1.14 h
O=C1CCC(N2Cc3cc(C4CCN(Cc5ccccc5)CC4)ccc3C2=O)C(=O)N1 (centres unmarked),male Sprague-Dawley rat,"intravenous, 1 mg/kg",MRT(0-inf),4.13 h
COc1nc(-c2cccc(-c3ccccc3)c2C)ccc1CNCCNC(=O)CCCCCCCCCCC(=O)N1CCN(CCNC(=O)c2cc3c(=O)n4cccc(C)c4nc3n(CCc3cccs3)c2=N)CC1,male Sprague-Dawley rat,"intravenous, 2 mg/kg",MRT(0-t),4.8 h
COc1ccc(-c2coc3cc(O)cc(O)c3c2=O)cc1,rat,"intravenous, 2 mg/kg",MRT,0.27 h
C[C@H]1Oc2cc(cnc2N)-c2c(nn(C)c2C#N)CN(C)C(=O)c2ccc(F)cc21,male Sprague-Dawley rat,"oral, 50 mg/kg, single dose",MRT(0-inf),25 h
CONC(=O)c1cccc2c1cc(C)n2-c1nc2c(c(NCc3ccccc3)n1)CCCN2,male Sprague-Dawley rat,"intravenous, 1 mg/kg, single dose",MRT,3.6 h
Cn1c(=O)c2[nH]cnc2n(C)c1=O,male Sprague-Dawley rat,"intravenous, 22.5 mg/kg",MRT(0-inf),3.69 h
CC[C@@H]([C@H](C)O)n1ncn(-c2ccc(N3CCN(c4ccc(OC[C@@H]5CO[C@@](Cn6cncn6)(c6ccc(F)cc6F)C5)cc4)CC3)cc2)c1=O,Sprague-Dawley rat,"oral, 40 mg/kg",MRT(0-inf),22.1 h
COc1ccc(N(Cc2csc(-c3ccccc3)n2)C(=O)CCCCCC(=O)NO)cc1,female Sprague-Dawley rat,"oral, 30 mg/kg",MRT,3.18 h
C=CC(=O)N1CCC([C@@H]2CCNc3c(C(N)=O)c(-c4ccc(Oc5ccccc5)cc4)nn32)CC1,Sprague-Dawley rat,"oral, 16 mg/kg",MRT(0-inf),3.93 h
C[C@H]1[C@@H](O)O[C@@H]2O[C@@]3(C)CC[C@H]4[C@H](C)CC[C@@H]1[C@@]24OO3,male Sprague-Dawley rat,"oral, 10 mg/kg",MRT(0-inf),2.97 h
Nc1ccn([C@@H]2O[C@H](CO)[C@@H](O)C2(F)F)c(=O)n1,male Sprague-Dawley rat,"intraperitoneal, 5 mg/kg",MRT(0-inf),0.88 h
C[C@@]12C[C@@]3(O)O[C@@H](O1)[C@]1(COC(=O)c4ccccc4)[C@H]3C[C@@]12O[C@@H]1O[C@H](CO)[C@@H](O)[C@H](O)[C@H]1O,male Sprague-Dawley rat,"oral, 80 mg/kg",MRT(0-inf),10.9 h
CCOc1c([C@H](C)n2nc(C)c3c(N)ncnc32)cc(Cl)c(F)c1[C@@H]1CNC(=O)C1,male Sprague-Dawley rat,"oral, 2 mg/kg, single dose",MRT(0-t),7.67 h
